Common to all, as to type: functional
For assay [1], the system named is Mus musculus. The assay can be described thus: Antitumor activity against L1210 leukemia in mice (Percent increase in life span.) at the dose of 240 mg/kg (mice surviving 20 or more days). An outline of the steps:
(§1)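 Male B6D2F1J mice, groups of 5–9, inoculated ip with 10^5 L1210 cells on day 0. Dosing starts day 1 on a qd×5 or q4d(2,6) schedule. Vehicles are sterile water, pH 7.4 0.05 M potassium phosphate buffer, or 0.4% Tween 80/0.5% CMC/0.9% benzyl alcohol/0.9% saline. %ILS = (T/C − 1)×100 from median survival. Weights taken days 1 and 7.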

The test system of assay [2] is Mus musculus. The assay can be described thus: Antitumor activity against L1210 leukemia in mice (Average weight per mouse on day 1.) at the dose of 180 mg/kg. An outline of the steps:
(§2)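 Male B6D2F1J mice (5–9 per group) received 10^5 L1210 cells i.p. on day 0 and drug from day 1, given qd×5 or q4d(2,6). Vehicles were sterile water, 0.05 M potassium phosphate pH 7.4, or 0.4% Tween 80/0.5% CMC/0.9% benzyl alcohol/0.9% saline. Read-out is average body weight per mouse (g) on day 1.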

Assay [3] relates to Mus musculus. The assay can be described thus: Antitumor activity against L1210 leukemia in mice (Average weight per mouse on day 1.) at the dose of 240 mg/kg. A digest of the protocol:
as §2

Assay [4] has as its system Mus musculus. The assay can be described thus: Antitumor activity against L1210 leukemia in mice (Percent increase in life span.) at the dose of 180 mg/kg (mice surviving 20 or more days). A digest of the protocol:
as §1

The subject of assay [5] is Mus musculus. The assay can be described thus: Antitumor activity against L1210 leukemia in mice (Average 7-day weight change (%)) at the dose of 180 mg/kg. An outline of the steps: (§3)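 Male B6D2F1J mice, groups of five to nine, inoculated ip with 10^5 L1210 cells on day 0. Drug treatment started day 1 on qd×5 or q4d(2,6) schedule. Vehicles: ara-C in sterile water; the n-butyl phosphate ester in 0.05 M pH 7.4 potassium phosphate buffer; others as suspensions in 0.4% Tween 80/0.5% low-density CMC/0.9% benzyl alcohol/0.9% saline. Mice weighed days 1 and 7; 7-day weight change given as g/mouse and %.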

Assay [6] concerns Mus musculus. The assay can be described thus: Antitumor activity against L1210 leukemia in mice (Average 7-day weight change (%)) at the dose of 240 mg/kg. A digest of the protocol:
as §3

Assay [7] relates to Mus musculus. The assay can be described thus: Antitumor activity against L1210 leukemia in mice (Average 7-day weight change) at the dose of 180 mg/kg. An outline of the steps:
as §3

Assay [8] relates to Mus musculus. Put plainly: Antitumor activity against L1210 leukemia in mice (Average 7-day weight change) at the dose of 240 mg/kg. An outline of the steps:
as §3

One may read the ILS as the gain in survival time of treated over control animals, in per cent. Read a low ILS as a small benefit in survival. In the assay with Mus musculus [1], `CCCCCCCCCCCCCC(=O)O[C@H]1[C@@H]2Oc3nc(=N)ccn3[C@@H]2O[C@@H]1COP(=O)(O)OCCCC` had an increase in life span (ILS) at 240 mg/kg of 112%. In addition, the Average weight with Mus musculus [2] is 23.2 g mouse-1; in the assay with Mus musculus [3], 23.4 g mouse-1. The compound also showed an ILS at 180 mg/kg with Mus musculus [4] of 100%. In addition, the Weight change is given as -11% in the assay with Mus musculus [5], -17% in the assay with Mus musculus [6], -2.6 g mouse-1 with Mus musculus [7] and -4 g mouse-1 in the assay with Mus musculus [8].

Values taken from ChEMBL document CHEMBL1122008, “Lipophilic 5'-(alkyl phosphate) esters of 1-beta-D-arabinofuranosylcytosine and its N4-acyl and 2,2'-anhydro-3'-O-acyl derivatives as potential prodrugs” (1982).
